Shown are actives, neighbours in structure and some others; about 3% of the full set was active somewhere.
Measles CPE: compounds protecting cells from measles virus cytopathic effect, primary screen, measles RdRp inhibitor project, single point, MLSMR library, absorbance | Measles virus-infected cells, CPE protection | protection (pct of control), % at 4 µM | 1.5% of 140,000 active | AID 841, 2007; in the data active = protection mostly above about 24%, no sharp cut-off; inactive = mostly below about 26%
sEH activator: soluble epoxide hydrolase activators, primary screen, biochemical, human sEH; purified human sEH enzymatic activity, activator screen; activation, % at 2 µM; 0.04% of 91,000 active; AID 717, 2007; in the data active = activation above about 37%
Target sequence (P34913 whole entry, looked up): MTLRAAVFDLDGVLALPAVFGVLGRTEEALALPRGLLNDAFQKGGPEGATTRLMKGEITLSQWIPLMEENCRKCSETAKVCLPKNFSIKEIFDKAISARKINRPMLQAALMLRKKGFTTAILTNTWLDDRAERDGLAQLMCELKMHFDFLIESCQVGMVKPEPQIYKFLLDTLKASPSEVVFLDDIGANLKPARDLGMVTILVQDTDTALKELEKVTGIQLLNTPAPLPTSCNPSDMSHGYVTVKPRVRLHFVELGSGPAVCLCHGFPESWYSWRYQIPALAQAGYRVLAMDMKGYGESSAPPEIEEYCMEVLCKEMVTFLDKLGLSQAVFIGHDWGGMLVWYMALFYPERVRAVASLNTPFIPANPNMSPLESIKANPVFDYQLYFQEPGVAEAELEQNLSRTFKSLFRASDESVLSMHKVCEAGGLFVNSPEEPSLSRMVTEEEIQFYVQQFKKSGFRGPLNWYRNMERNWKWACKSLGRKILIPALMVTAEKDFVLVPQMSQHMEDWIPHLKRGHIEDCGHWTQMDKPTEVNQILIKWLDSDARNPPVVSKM
sEH inh: soluble epoxide hydrolase inhibitors, primary screen, biochemical, human sEH; Bifunctional epoxide hydrolase 2 (Homo sapiens), P34913; recombinant human sEH enzymatic activity assay; inhibition, % at 2 µM; 0.34% of 91,000 active; in the data active = inhibition above about 80%
SDO1 yeast rescue: growth rescue of sdo1-depleted yeast, primary screen, S. cerevisiae, bone marrow failure model; S. cerevisiae sdo1-depleted JHY4D growth rescue, OD600 30 h; hits give high values; pdr5 snq2 efflux-pump mutant strain; z-score at 10 µM; 0.21% of 140,000 active; AID 817, 2007;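 active = z-score above 3 at both the 24 hr and the 30 hr optical density reads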;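 also: z-score against mean and SD of all compound wells on the same plate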
Yeast lifespan up: compounds extending yeast replicative lifespan, primary screen, S. cerevisiae, OD615; S. cerevisiae growth with nicotinamide; deaD strain in restrictive glucose medium; inhibition of the nicotinamide effect, % at 10 µM; 0.68% of 130,000 active; AID 775, 2007;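 active = inhibition above a set limit, placed 3 SD over the median of all compounds, cut at about 26% in these data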;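 also: 0% = nicotinamide-treated wells and 100% = cells grown without nicotinamide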
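Assay system: engineered S. cerevisiae DeaD replicative-lifespan strain, galactose-grown log-phase cells; medium: restrictive CSMM-D dextrose medium; also added: nicotinamide, 1.5 mM, co-present with compound; schedule: 48 h compound exposure at 30 °C, humidified; detection: absorbance at 615 nm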
Yeast growth inh: growth inhibitors of yeast BB579 in restrictive medium, primary screen, yeast lifespan-shortening project, S. cerevisiae; AID 804, 2007; 0.51% of 140,000 active; inhibition, % at 10 µM; OD615, 48 h;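 active = inhibition above a set limit, 3 SD over the mean compound inhibition, cut at about 44% in these data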
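Assay system: S. cerevisiae DeaD strain BB579 yeast. Medium: CSMM-D restrictive synthetic medium containing dextrose (glucose). Times: 4 h cell preincubation, 48 h compound exposure, 30 °C humidified. Signal: OD615 turbidity measurement. Benchmarks: positive control amphotericin B 10 µg/mL.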
Active calls of the source: *; · = no result shown; + = active, no number.

SMILES | Measles CPE | sEH activator | sEH inh | SDO1 yeast rescue | Yeast lifespan up | Yeast growth inh
O=c1oc2ccccc2cc1-c1ccc(O)cc1 | 3 | · | · | 1.4 | -5 | 1
O=C(Nc1nccs1)c1ccc2c(=O)n3c(nc2c1)CCCCC3 | 24 | · | · | -1.7 | 51* | -34
COc1ccc(CCN2C(=O)C3C4CC(C5C(C(=O)N/N=C\c6ccc(Cl)cc6)=NOC45)C3C2=O)cc1OC (stereo not drawn) | 2 | -94 | 94* | -0.56 | -10 | -34
CON1C(=O)C(=O)N(OC)C2CCCCCC21 (stereo not drawn) | 45* | · | · | -0.24 | -1 | -26
COC(=O)c1c(NC(=O)CN2CCN(c3cccc(Cl)c3)CC2)sc(C)c1C | 17 | · | · | -0.12 | -3 | -11
O=C(c1ccc(CNc2c(NC3CCCCC3)c(=O)c2=O)cc1)N1CCc2ccccc21 | 3 | · | · | -0.14 | -7 | -28
N#Cc1c(N)c(C(=O)c2ccccc2)n2c1CCCC2 | 14 | -6 | 8 | -0.03 | -13 | -14
CCNC(=O)NC(=O)C(C)OC(=O)C1CCN(S(=O)(=O)c2ccc(C)c(C)c2)CC1 (stereo not drawn) | 8 | · | · | 1 | -5 | -45
COc1ccc(-n2nc(C(=O)NCC(=O)NCc3ccc(F)cc3)c3ccccc3c2=O)c(OC)c1 | 87* | -10 | 8 | -0.84 | -30 | -49
CCOC(=O)c1c(C2CC2)csc1NC(C)=O | 36* | 0 | 3 | -0.79 | -10 | -6
CCCn1c2ccccc2c2cc(C(=O)O)ccc21 | 8 | · | · | 0.2 | -10 | 12
CC1CCN(CC(O)COCCC23CC4CC(CC(C4)C2)C3)CC1 (stereo not drawn) | 4 | -3 | 5 | -1.8 | -6 | -78
O=C(Nc1ccc(N2CCOCC2)c(Cl)c1)c1ccccc1F | 18 | -3 | 1 | 0.52 | -12 | 16
Cn1cnnc1SCC(=O)c1cc2ccccc2oc1=O | 4 | 1 | 0 | 0.62 | -5 | -44
CC(C)COC(=O)/C(C#N)=C/c1c[nH]c2ccccc12 | 27 | · | · | -1.7 | -2 | -32
CCc1c(C(=O)NCCc2ccc(OC)c(OC)c2)[nH]c(C)c1C(C)=O | 4 | -6 | 8 | 0.01 | 47* | -28
COc1ccc(C(=O)NC2CCCCCC2)cc1S(=O)(=O)Nc1ccc(Br)cc1 | 32* | -66 | 65 | -0.55 | -5 | -35
Cc1cccc(N(CC(=O)NC2CCCCC2)C(=O)CCCC(=O)Nc2ccccn2)c1 | 33* | 0 | 3 | 1.8 | · | -30
C/C(=N\Nc1cc(Cl)nc(C)n1)c1ccc(C)cc1 | · | 52* | -48 | · | · | ·
CC(=O)Nc1ccc(S(=O)(=O)Nc2nc3ccc(C)cc3s2)cc1 | 3 | -6 | 7 | 0.9 | -4 | 10
CCCn1c(=O)c(C(=O)NCc2ccncc2)c(O)c2ccccc21 | 0 | 12 | -12 | -2.5 | 28* | -7
CC(C)CN1C(=O)NC(NS(=O)(=O)c2ccc(N)cc2)(C(F)(F)F)C1=O (stereo not drawn) | 16 | · | · | 0.28 | 1 | -4
Cc1ccc(-n2nnnc2/C=C\Nc2cc(C)on2)cc1 | 2 | · | · | -0.29 | -4 | -17
COc1cc(CSc2nnnn2-c2ccc(C)cc2)cc(OC)c1OC | 3 | · | · | -0.14 | -5 | -31
CCOc1ccc(N2C(=O)CC(SC(=NC)Nc3ccc(F)cc3)C2=O)cc1 (stereo not drawn) | 14 | -4 | 9 | -1.4 | · | -30
SMILES | Measles CPE | sEH activator | sEH inh | SDO1 yeast rescue | Yeast lifespan up | Yeast growth inh
Cc1cc(O)c(/C=N/Nc2ccccc2Cl)c(=O)o1 | 2 | 2 | 1 | -2.6 | -32 | 98*
CC(C)CN1C(=O)C(=O)N(CC(=O)NCc2ccc3c(c2)OCO3)C1=O | 76 | 22 | -22 | 0.09 | -10 | -59
Cc1ccc(C)c(/C=C/C(=O)c2ccccc(=O)c2O)c1 | 3 | · | · | 1.3 | -15 | 99*
CC(C)(C)NC(=O)NC(=O)CN1CCN(c2ncc(C(F)(F)F)cc2Cl)CC1 | 8 | 1 | 1 | 0.07 | -3 | -74
COC(=O)c1sc2ncn(-n3c(C)ccc3C)c(=O)c2c1C | 6 | -3 | 0 | -0.42 | 85* | -73
CC(C)C(=O)Nc1ccc(C(=O)N2CCN(C(=O)c3ccco3)CC2)cc1 | 9 | · | · | 0.63 | -11 | -16
CCn1c(SCC(=O)Nc2cc(C)on2)nnc1-c1ccco1 | 35* | -14 | 12 | 0.09 | -1 | -30
Cn1c2ccccc2c2cc(C(=O)O)ccc21 | 9 | 2 | -8 | 0.08 | -12 | 77*
CCOc1cc(C(=O)N2CCN(C/C=C/c3ccccc3)CC2)cc(OCC)c1OCC | 15 | 4 | 0 | 0.17 | -3 | -53
CC1CCCCC1NC(=O)/C(C#N)=C/c1ccccc1F (stereo not drawn) | 4 | · | · | -1.8 | 63* | -25
CCCc1nn(C)c2c1C(c1ccncc1)C(C#N)=C(N)O2 (stereo not drawn) | 40* | · | · | -0.84 | -10 | -3
O=C(CNC(=O)c1cccs1)NCC(=O)OCc1cccc(Cl)c1 | + | -6 | 8 | -0.05 | -6 | -44
COC(=O)c1ccccc1NC(=S)NC(=O)c1cccc2ccccc12 | 59* | 5 | -7 | -1.2 | -5 | -34
CCC12CN3CC(CC)(CN(C1)C3c1c(O)ccc3ccccc13)C2=O (stereo not drawn) | 5 | 8 | -4 | -0.54 | 26* | -38
O=C(c1cnn2c(C(F)F)cc(C3CC3)nc12)N1CCCC1 | 11 | 8 | -9 | 0.05 | 107* | -4
Cc1cc(/C=N/n2cnnc2)c(C)n1-c1ccc(OCc2ccc(Cl)cc2)cc1 | 48* | -22 | 18 | -1.5 | -7 | 8
COc1ccc(N2CCN(C(=O)CC34CC5CC(CC(C5)C3)C4)CC2)c([N+](=O)[O-])c1 | 4 | · | · | -1 | 1 | -32
Nc1nnc(-c2cccnc2)s1 | 6 | -4 | 5 | 1.5 | -8 | -13
CCCCC(=O)Nc1ccc(NC(=O)c2ccc(C)c([N+](=O)[O-])c2)cc1OC | 6 | · | · | -0.53 | 1 | -18
CCOC(=O)c1ccc(NC(=S)N(CCCN2CCCCCC2)Cc2ccco2)cc1 | 49* | · | · | 1.8 | 6 | -43
O=C(CSc1nnc2ccccn12)Nc1nsc(-c2ccccc2)n1 | 27* | · | · | -0.41 | 1 | -18
O=C(Nc1ccc2oc(Cc3ccc(Cl)cc3)nc2c1)c1cccnc1 | 2 | -7 | 6 | -1.1 | -4 | -11
Cc1cccc(C2(c3cccc(C)c3)CC2C(=O)Nc2ccc([N+](=O)[O-])cc2O)c1 (stereo not drawn) | 13 | · | · | -1.7 | 1 | -20
C=CCn1c(C)cc(C(=O)CSc2nc3ccccc3[nH]2)c1C | 10 | · | · | -1.5 | -16 | -54
CCOC(=O)/C=C/C(=O)N1CCc2ccccc21 | 25* | 6 | -1 | 0.37 | -8 | -10
